# Laboratory results from ChEMBL document CHEMBL2069264, “Halogenated anthraquinones from the marine-derived fungus Aspergillus sp. SCSIO F063” (J Nat Prod, 2012).
# The source made the active and inactive calls. The rule behind the calls is not given here.
# Key:
# MCF7 = experiment: Cytotoxicity against human MCF7 cells after 72 hrs BY SRB assay; assay type: functional, cell-based; details: MCF7, 72 h
# Summary of the method: (§1)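 Cells seeded at 3 × 10^4 cells/mL (180 μL per well) and preincubated 24 h at 37 °C, 5% CO2. Compound added at various concentrations (20 μL), then 72 h further incubation. Fixed with 50% (w/v) TCA, stained 30 min with 0.4% SRB in 1% acetic acid, washed with 1% acetic acid. Dye dissolved in 10 mM Tris base, OD read at 570 nm. Cisplatin as positive control. Triplicate; IC50 by nonlinear curve fitting.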
# SF-268 = experiment: Cytotoxicity against human SF268 cells after 72 hrs BY SRB assay; assay type: functional, cell-based; details: SF-268, 72 h; summary of the method: as §1
# Bacillus subtilis = experiment: Antimicrobial activity against Bacillus subtilis ATCC 6633 assessed as diameter of zone of growth inhibition at 10 ug/6 mm disc incubated for 12 hrs by disc diffusion assay; assay type: functional, organism-based
# Summary of the method: (§2)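 Bacteria grown 10 h at 37 °C in LB broth as seed cultures, then mixed into LB agar to pour plates. Sterile 6 mm filter disks loaded with 5 μL test solution at 2 μg/μL in DMSO; ampicillin disks (5 μg/μL in DMSO) as positive control. Plates incubated 12 h at 37 °C, then diameter of the growth-inhibition zone around each disk recorded.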
# Staphylococcus aureus = experiment: Antimicrobial activity against Staphylococcus aureus ATCC 29213 assessed as diameter of zone of growth inhibition at 10 ug/6 mm disc incubated for 12 hrs by disc diffusion assay; assay type: functional, organism-based; summary of the method: as §2
# NCI-H460 = experiment: Cytotoxicity against human NCI-H460 cells after 72 hrs BY SRB assay; assay type: functional, cell-based; details: NCI-H460, 72 h; summary of the method: as §1
# Bacillus thuringiensis = experiment: Antimicrobial activity against Bacillus thuringiensis ATCC 39765 assessed as diameter of zone of growth inhibition at 10 ug/6 mm disc incubated for 12 hrs by disc diffusion assay; assay type: functional, organism-based; summary of the method: as §2
SMILES,IC50 (MCF7),IC50 (SF-268),diameter of the inhibition zone (DIZ) (Bacillus subtilis),diameter of the inhibition zone (DIZ) (Staphylococcus aureus),IC50 (NCI-H460),diameter of the inhibition zone (DIZ) (Bacillus thuringiensis)
CCCCC[C@H](OC)c1c(O)cc2c(c1O)C(=O)c1c(O)cc(O)cc1C2=O,35.3 µM,33.6 µM,inactive,inactive,44.2 µM,inactive
CCCCC[C@H](O)c1c(O)cc2c(c1O)C(=O)c1c(O)cc(OC)cc1C2=O,> 50 µM,> 50 µM,inactive,inactive,> 50 µM,inactive
CCCCC[C@H](OC)c1c(O)cc2c(c1O)C(=O)c1c(O)cc(OC)cc1C2=O,> 50 µM,> 50 µM,inactive,inactive,> 50 µM,inactive
CCCC/C=C/c1c(O)cc2c(c1O)C(=O)c1c(O)cc(O)cc1C2=O [AVERYTHRIN],29.7 µM,> 50 µM,inactive,inactive,> 50 µM,inactive
CCCCC[C@H](OCCCC)c1c(O)cc2c(c1O)C(=O)c1c(cc(O)c(Cl)c1O)C2=O,49.5 µM,> 50 µM,inactive,inactive,> 50 µM,inactive
CCCCC[C@H](O)c1c(O)cc2c(c1O)C(=O)c1c(cc(OC)c(Br)c1O)C2=O,25.6 µM,24.7 µM,inactive,inactive,18.9 µM,inactive
CCCCC[C@H](OC)c1c(O)cc2c(c1O)C(=O)c1c(cc(OC)c(Br)c1O)C2=O,> 50 µM,> 50 µM,inactive,inactive,> 50 µM,inactive
CCCCC[C@H](OC)c1c(O)cc2c(c1O)C(=O)c1c(cc(OC)c(Cl)c1O)C2=O,> 50 µM,> 50 µM,inactive,inactive,> 50 µM,inactive
CCCC/C=C/c1c(O)cc2c(c1O)C(=O)c1c(cc(O)c(Cl)c1O)C2=O,> 50 µM,> 50 µM,inactive,inactive,> 50 µM,inactive
CCCCC[C@H](OC)c1c(O)cc2c(c1O)C(=O)c1c(cc(O)c(Cl)c1O)C2=O,26.1 µM,34.1 µM,inactive,inactive,37.2 µM,inactive
CCCC/C=C/c1c(O)cc2c(c1O)C(=O)c1c(cc(OC)c(Cl)c1O)C2=O,24.4 µM,> 50 µM,inactive,inactive,> 50 µM,inactive
CCCCC[C@H](O)c1c(O)cc2c(c1O)C(=O)c1c(O)cc(O)cc1C2=O,45.5 µM,> 50 µM,inactive,inactive,> 50 µM,inactive
CCCCC[C@H](O)c1c(O)cc2c(c1O)C(=O)c1c(cc(O)c(Cl)c1O)C2=O,36.4 µM,> 50 µM,inactive,inactive,> 50 µM,inactive
CCCCC[C@H](O)c1c(O)cc2c(c1O)C(=O)c1c(cc(OC)c(Cl)c1O)C2=O,6.64 µM,7.11 µM,inactive,inactive,7.42 µM,inactive
CCCCC[C@H](OCCCC)c1c(O)cc2c(c1O)C(=O)c1c(O)cc(O)cc1C2=O,40.5 µM,47.2 µM,inactive,inactive,> 50 µM,inactive
